Converted amounts (≈) assume the structure as drawn.
Columns and labels:
[1] = biological target: T1, Transient receptor potential cation channel subfamily M member 5 (Homo sapiens, UniProt Q9NZQ8); test: Agonist activity at human TRPM5 expressed in CHO-K1 cells maintained at 80 mV final holding potential by syncroPatch assay; format: cell-based
T1 sequence (Q9NZQ8 whole entry): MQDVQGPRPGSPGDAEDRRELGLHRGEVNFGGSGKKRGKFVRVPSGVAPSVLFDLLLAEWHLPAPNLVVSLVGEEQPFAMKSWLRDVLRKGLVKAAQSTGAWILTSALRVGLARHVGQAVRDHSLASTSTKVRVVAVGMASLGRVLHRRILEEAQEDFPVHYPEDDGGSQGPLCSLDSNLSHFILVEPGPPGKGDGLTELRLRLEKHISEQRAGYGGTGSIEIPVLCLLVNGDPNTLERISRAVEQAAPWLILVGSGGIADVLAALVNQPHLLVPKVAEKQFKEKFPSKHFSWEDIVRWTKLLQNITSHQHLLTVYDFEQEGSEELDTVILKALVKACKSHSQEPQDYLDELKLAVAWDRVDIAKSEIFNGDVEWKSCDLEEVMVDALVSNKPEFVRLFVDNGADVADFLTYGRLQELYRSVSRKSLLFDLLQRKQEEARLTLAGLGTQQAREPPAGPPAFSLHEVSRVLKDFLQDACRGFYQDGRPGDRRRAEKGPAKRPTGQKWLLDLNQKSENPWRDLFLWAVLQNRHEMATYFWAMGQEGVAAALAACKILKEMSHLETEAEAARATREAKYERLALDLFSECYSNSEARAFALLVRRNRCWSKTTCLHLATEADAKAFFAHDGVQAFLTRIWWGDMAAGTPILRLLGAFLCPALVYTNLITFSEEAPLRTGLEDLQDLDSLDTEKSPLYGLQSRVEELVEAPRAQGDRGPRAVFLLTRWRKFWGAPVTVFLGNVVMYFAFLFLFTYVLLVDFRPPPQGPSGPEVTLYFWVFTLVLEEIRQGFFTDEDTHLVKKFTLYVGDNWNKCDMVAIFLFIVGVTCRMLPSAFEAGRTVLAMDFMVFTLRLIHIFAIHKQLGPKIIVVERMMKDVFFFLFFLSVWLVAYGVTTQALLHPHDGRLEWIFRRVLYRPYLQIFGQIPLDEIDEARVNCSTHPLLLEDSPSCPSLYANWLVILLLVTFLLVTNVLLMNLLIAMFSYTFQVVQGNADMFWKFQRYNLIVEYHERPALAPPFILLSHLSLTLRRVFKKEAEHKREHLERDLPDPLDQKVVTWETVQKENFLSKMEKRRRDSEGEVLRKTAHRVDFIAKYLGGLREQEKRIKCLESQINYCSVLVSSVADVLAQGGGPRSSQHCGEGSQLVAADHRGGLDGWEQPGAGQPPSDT
Procedure, shortened: (§1)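 SyncroPatch 384 whole-cell recording at rt on CHO-K1 cells stably expressing human or mouse TRPM5. Intracellular solution had 2 mM Na-ATP and 5 μM free Ca2+. Cumulative doses 0.03–31.6 μM in 0.5% DMSO, 150 s each after 180 s vehicle. Current measured at the end of the +80 mV step, normalized to vehicle; pEC50 is the mean of ≥2 independent experiments.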

[2] = biological target: T1, Transient receptor potential cation channel subfamily M member 5; test: Agonist activity at human TRPM5 expressed in CHO-K1 cells maintained at 80 mV final holding potential by QPatch HTX assay; format: cell-based
Procedure, shortened: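 Whole-cell QPatch HTX recording at rt on CHO-K1 cells with stable hTRPM5. Pipette solution HEDTA-buffered to 1 μM free Ca2+, pH 7.2. Cells held at 0 mV; 0.1 Hz protocol with steps to −80/+80 mV and a ramp. Current taken at the end of the first +80 mV step, no leak subtraction. Increase expressed relative to vehicle current (100%).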

[3] = biological target: Transient receptor potential cation channel subfamily A member 1 (Homo sapiens, UniProt O75762); test: Agonist activity at human TRPA1 expressed in HEK cells assessed as increase in menthol-induced intracellular calcium level incubated for 2 hrs by FLIPR assay; format: cell-based
Chain of Transient receptor potential cation channel subfamily A member 1 (O75762 whole entry): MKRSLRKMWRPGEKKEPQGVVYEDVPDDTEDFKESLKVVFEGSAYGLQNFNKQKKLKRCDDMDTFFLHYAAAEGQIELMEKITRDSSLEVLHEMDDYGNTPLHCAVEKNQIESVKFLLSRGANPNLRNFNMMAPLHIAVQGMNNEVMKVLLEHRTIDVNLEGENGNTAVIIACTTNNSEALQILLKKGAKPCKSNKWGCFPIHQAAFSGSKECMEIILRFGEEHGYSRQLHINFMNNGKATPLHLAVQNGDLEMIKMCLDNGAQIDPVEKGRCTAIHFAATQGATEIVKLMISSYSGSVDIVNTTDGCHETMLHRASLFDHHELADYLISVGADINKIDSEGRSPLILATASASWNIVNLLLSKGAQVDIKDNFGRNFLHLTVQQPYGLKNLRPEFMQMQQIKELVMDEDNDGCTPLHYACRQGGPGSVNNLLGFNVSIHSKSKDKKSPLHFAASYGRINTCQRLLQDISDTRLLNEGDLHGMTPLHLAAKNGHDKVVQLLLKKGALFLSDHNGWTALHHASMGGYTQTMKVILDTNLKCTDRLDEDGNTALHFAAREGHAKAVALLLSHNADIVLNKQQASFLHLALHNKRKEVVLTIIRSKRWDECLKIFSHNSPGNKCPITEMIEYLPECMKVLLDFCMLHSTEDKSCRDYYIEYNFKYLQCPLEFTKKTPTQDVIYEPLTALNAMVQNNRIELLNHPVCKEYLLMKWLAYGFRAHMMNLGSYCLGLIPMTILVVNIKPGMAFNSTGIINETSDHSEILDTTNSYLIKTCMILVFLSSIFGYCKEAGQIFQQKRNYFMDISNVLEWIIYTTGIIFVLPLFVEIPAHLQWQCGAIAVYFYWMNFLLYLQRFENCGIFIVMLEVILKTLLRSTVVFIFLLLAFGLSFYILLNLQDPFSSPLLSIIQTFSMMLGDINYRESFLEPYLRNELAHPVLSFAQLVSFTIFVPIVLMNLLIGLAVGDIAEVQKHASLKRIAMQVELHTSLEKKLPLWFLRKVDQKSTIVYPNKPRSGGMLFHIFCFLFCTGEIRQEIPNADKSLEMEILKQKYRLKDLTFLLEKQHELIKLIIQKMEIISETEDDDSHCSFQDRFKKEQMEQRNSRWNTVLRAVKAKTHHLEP
Procedure, shortened: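 HEK cells stably expressing hTRPA1, plated at 20,000/well 24 h ahead, loaded with calcium-6 dye plus 2.5 mM probenecid for 2 h at 37 °C. First FLIPR addition: 11-point 1:3 concentration series, read for 5 min, scaled to (−)menthol 1 mM final (100% control); pEC50 fitted. Final DMSO 0.5%; run at 37 °C.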

[4] = biological target: Transient receptor potential cation channel subfamily V member 4 (Homo sapiens, UniProt Q9HBA0); test: Agonist activity at human TRPV4 expressed in HEK cells assessed as increase in GSK1016790A-induced intracellular calcium level measured after 1 hr by FLIPR assay; format: cell-based
Chain of Transient receptor potential cation channel subfamily V member 4 (Q9HBA0 whole entry): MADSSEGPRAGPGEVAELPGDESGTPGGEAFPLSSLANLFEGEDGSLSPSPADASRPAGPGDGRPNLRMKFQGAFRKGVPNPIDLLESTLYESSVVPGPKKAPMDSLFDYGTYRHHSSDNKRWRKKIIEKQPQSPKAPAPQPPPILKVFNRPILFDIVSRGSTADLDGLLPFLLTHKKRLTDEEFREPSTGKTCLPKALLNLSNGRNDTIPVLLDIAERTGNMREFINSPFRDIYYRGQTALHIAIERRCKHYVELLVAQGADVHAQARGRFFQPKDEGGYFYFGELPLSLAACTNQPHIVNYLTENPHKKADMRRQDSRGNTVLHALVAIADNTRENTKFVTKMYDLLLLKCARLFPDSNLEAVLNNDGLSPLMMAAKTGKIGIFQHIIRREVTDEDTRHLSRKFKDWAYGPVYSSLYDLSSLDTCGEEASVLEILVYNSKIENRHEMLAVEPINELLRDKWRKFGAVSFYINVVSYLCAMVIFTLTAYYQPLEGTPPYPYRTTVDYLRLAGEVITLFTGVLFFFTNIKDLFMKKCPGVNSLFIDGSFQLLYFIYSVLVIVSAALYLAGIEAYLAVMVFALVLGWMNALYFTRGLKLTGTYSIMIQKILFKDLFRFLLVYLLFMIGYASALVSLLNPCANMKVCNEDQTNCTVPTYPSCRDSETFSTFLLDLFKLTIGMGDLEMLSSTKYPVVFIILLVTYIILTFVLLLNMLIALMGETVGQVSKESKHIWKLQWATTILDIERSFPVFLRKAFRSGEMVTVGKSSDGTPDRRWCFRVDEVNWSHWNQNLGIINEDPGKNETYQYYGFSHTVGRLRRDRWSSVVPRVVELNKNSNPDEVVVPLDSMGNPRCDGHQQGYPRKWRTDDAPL

[5] = biological target: Transient receptor potential cation channel subfamily V member 1 (Homo sapiens, UniProt Q8NER1); test: Agonist activity at human TRPV1 expressed in CHO cells assessed as increase in capsaicin-induced intracellular calcium level measured after 1 hr by FLIPR assay; format: cell-based
Chain of Transient receptor potential cation channel subfamily V member 1 (Q8NER1 whole entry): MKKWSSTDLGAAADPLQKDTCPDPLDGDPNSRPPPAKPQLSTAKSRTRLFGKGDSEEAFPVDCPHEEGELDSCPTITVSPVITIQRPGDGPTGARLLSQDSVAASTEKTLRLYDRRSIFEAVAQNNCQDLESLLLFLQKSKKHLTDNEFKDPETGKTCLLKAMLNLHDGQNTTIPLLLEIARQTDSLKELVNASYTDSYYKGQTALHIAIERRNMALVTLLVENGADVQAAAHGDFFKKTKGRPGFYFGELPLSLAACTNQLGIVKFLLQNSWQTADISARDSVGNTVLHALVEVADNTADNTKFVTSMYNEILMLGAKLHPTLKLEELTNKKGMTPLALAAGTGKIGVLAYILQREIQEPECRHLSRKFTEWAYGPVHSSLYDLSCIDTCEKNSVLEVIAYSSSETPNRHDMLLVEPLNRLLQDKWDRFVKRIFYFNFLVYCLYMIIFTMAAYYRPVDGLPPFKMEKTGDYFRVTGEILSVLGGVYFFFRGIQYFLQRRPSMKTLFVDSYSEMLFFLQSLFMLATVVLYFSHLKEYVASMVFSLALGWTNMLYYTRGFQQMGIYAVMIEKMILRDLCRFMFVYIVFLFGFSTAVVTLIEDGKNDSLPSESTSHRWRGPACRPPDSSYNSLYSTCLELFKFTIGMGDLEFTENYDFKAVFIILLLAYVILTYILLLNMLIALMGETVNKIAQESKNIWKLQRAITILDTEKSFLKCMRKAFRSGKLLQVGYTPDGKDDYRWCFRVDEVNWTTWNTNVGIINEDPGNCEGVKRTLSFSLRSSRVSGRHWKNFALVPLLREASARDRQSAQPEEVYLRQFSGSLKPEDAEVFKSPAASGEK
Procedure, shortened: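 CHO cells stably expressing hTRPV1, plated at 10,000/well 24 h before the assay. Loaded with calcium-6 dye plus 2.5 mM probenecid for 1 h at 37 °C and 1 h at rt. FLIPR dual-addition protocol; agonist potency derived as pEC50.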

[6] = biological target: Transient receptor potential cation channel subfamily M member 8 (Homo sapiens, UniProt Q7Z2W7); test: Agonist activity at human TRPM8 expressed in HEK cells assessed as increase in menthol-induced intracellular calcium level measured after 1 hr by FLIPR assay; format: cell-based
Procedure, shortened: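 HEK cells with stable hTRPM8, 20,000/well on poly-D-lysine plates 24 h ahead. Loaded with calcium-6 dye and 2.5 mM probenecid, 1 h at 37 °C then 1 h at rt. First-addition calcium rise scaled to (−)menthol 100 μM final (100% control); pEC50 derived from the concentration–response. Final DMSO 0.5%; assay at rt.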

[7] = Efflux ratio of apparent permeability across basolateral to apical over apical to basolateral membrane in human Caco-2 cells incubated for 30 mins by LC-MS/MS analysis; format: ADME, cell-based
[8] = Apparent permeability across apical to basolateral membrane in human Caco-2 cells incubated for 30 mins by LC-MS/MS analysis; format: ADME, cell-based
[9] = biological target: T2, Transient receptor potential cation channel subfamily M member 5 (Mus musculus, UniProt Q9JJH7); test: Agonist activity at mouse TRPM5 expressed in CHO-K1 cells maintained at 80 mV final holding potential by syncroPatch assay; format: cell-based; procedure, shortened: as §1
T2 sequence (Q9JJH7 whole entry): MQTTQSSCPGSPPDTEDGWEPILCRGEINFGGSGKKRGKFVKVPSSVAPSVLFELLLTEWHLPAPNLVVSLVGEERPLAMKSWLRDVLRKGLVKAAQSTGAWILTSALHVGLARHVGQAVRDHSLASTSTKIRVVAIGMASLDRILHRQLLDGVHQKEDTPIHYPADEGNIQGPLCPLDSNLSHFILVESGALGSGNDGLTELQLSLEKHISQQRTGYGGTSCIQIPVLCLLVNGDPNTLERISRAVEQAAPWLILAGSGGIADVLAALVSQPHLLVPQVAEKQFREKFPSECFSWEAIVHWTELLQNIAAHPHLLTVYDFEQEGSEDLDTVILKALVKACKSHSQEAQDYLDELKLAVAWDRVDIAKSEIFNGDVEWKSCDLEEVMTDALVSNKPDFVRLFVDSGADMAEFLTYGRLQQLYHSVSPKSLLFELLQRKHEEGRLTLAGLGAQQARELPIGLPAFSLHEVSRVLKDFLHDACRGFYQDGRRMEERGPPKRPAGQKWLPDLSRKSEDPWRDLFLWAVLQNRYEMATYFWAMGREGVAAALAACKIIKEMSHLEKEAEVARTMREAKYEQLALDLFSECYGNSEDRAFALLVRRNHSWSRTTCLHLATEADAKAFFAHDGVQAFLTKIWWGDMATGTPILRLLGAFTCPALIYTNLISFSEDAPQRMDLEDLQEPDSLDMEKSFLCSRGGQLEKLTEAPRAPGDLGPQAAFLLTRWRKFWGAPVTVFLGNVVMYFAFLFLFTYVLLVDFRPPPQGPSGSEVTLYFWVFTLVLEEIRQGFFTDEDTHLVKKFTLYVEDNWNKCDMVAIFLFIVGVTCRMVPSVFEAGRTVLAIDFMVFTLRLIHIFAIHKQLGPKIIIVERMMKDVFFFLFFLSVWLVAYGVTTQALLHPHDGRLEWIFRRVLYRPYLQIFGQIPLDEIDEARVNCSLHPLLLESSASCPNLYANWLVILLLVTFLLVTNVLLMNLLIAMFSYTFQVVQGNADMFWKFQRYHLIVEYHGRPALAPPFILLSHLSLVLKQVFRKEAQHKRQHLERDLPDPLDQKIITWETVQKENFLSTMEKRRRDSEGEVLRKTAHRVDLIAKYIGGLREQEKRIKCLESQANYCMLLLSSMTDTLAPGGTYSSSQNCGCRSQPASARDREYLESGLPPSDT

[10] = Intrinsic clearance in human liver microsomes assessed per mg protein incubated up to 30 mins in presence of NADPH by LC-MS/MS analysis; format: ADME, Microsome
[11] = Intrinsic clearance in mouse liver microsomes assessed per mg protein incubated up to 30 mins in presence of NADPH by LC-MS/MS analysis; format: ADME, Microsome
[12] = Solubility of the compound in phospahte-buffered saline buffer at pH 7.4 incubated for 2 hrs by HPLC/UV analysis; format: physicochemical; details: phosphate-buffered saline
[13] = biological target: Transient receptor potential cation channel subfamily M member 4 (Homo sapiens, UniProt Q8TD43); test: Agonist activity at human TRPM4 expressed in CHO cells assessed as change in membrane potential by FLIPR assay
Chain of Transient receptor potential cation channel subfamily M member 4 (Q8TD43 whole entry): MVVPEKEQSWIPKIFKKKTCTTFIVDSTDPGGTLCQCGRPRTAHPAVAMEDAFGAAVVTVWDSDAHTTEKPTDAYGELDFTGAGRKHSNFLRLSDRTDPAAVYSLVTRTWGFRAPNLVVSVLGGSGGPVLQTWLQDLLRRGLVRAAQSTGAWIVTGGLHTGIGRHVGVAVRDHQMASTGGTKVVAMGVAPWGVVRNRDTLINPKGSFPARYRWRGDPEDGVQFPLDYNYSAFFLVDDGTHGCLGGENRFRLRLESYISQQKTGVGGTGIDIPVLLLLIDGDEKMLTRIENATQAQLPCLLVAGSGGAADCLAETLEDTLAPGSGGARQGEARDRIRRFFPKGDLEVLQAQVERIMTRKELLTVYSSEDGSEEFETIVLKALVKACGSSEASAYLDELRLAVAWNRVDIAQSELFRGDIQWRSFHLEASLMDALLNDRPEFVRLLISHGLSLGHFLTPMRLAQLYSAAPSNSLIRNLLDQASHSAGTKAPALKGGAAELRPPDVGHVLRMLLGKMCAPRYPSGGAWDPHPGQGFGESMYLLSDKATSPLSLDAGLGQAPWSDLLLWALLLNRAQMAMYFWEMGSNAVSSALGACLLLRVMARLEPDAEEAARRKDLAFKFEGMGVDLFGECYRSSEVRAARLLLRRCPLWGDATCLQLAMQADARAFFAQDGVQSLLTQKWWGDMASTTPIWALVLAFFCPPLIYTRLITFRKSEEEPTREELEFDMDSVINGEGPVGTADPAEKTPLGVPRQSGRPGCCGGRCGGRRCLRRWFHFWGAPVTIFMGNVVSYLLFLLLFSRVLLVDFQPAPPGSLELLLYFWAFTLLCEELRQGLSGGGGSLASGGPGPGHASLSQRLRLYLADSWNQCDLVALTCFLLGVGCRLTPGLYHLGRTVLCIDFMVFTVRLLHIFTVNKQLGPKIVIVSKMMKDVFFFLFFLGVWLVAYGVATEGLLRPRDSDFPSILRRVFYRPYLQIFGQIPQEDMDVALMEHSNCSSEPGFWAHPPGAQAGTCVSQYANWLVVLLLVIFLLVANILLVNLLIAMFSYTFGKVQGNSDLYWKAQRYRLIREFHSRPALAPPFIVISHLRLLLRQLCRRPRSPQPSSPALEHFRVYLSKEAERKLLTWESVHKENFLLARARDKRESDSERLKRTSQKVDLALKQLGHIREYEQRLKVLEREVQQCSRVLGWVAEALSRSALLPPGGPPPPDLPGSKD

| SMILES | EC50 [1] [µM] | EC50 [2] [µM] | EC50 [3] [µM] | EC50 [4] [µM] | EC50 [5] [µM] | EC50 [6] [µM] | efflux ratio at 0.5 h [7] | Papp A→B at 0.5 h [8] [×10⁻⁶ cm/s] | EC50 [9] [µM] | microsomal CLint [10] [µL/min/mg] | microsomal CLint [11] [µL/min/mg] | solubility at 2 h [12] [µM] | EC50 [13] [µM] |
| --- | --- | --- | --- | --- | --- | --- | --- | --- | --- | --- | --- | --- | --- |
| Cn1c(Cl)cnc1CNc1ccc(Cl)cc1F | 4.68 | 6.03 | – | – | – | – | – | – | – | – | – | – | – |
| Cn1c(Cl)cnc1CNc1ccc2sncc2c1 | 0.331 | – | > 15.8 | > 15.8 | > 15.8 | > 15.8 | 1.03 | 21.9 | 0.316 | 109 | 446 | 215 (≈ 59.9 µg/mL) | > 63.1 |
